Test results taken from ChEMBL document CHEMBL1828575, “Design, synthesis and antiproliferative activities of biarylolefins based on polyhydroxylated and carbohydrate scaffolds” (Eur J Med Chem, 2011).

Tests used:
[1] = Cytotoxicity against human MDA231 cells at 10^-5 M after 72 hrs by MTS assay; format: functional; details: MDA-MB-231, 72 h, read-out: GI
Method in brief: (§1)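 Preliminary screen at 10^-5 and 10^-6 M. Cells were grown in RPMI with 10% fetal calf serum plus penicillin, streptomycin and fungizone under 5% CO₂, plated in 96-well plates, and dosed 24 h later from DMSO stocks (1% DMSO final, same in controls). After 72 h, MTS was added for 3 h at 37 °C and absorbance read at 490 nm. Inhibition was calculated as (1 − OD treated/OD control) × 100, in triplicate.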

HL-60 [2] = experiment: Cytotoxicity against human HL60 cells at 10^-5 M after 72 hrs by MTS assay; format: functional; details: HL-60, 72 h, read-out: GI
Method in brief: (§2)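 Cells grown in RPMI with 10% fetal calf serum, penicillin, streptomycin and fungizone under 5% CO₂. Plated in 96-well plates and dosed 24 h later with compound in DMSO (1% final DMSO; controls got DMSO alone). After 72 h, MTS was added for 3 h at 37 °C and A490 read. Inhibition = (1 − OD treated/OD control) × 100, in triplicate.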

M14 = experiment: Antitumor activity against human M14 cells after 48 hrs by SRB assay; format: functional; details: M14, 48 h
Method in brief: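 NCI60 panel in RPMI 1640 with 5% FBS and 2 mM L-glutamine. Cells were plated at 5000–40,000/well by doubling time, held 24 h, then time-zero plates were TCA-fixed. Five concentrations (10-fold or half-log dilutions of DMSO stocks) were applied for 48 h at 37 °C, 5% CO2. Cells were fixed with cold TCA (10% final adherent, 16% suspension) and stained with 0.4% SRB. Bound dye was dissolved in 10 mM Tris and read at 515 nm. GI50, TGI and LC50 were calculated per line.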

SK-MEL-28 = experiment: Cytotoxicity against human SK-MEL-28 cells assessed as cellular growth at 10 uM after 48 hrs by SRB assay; format: functional
[3] = Cytotoxicity against human HL60R cells at 10^-5 M after 72 hrs by MTS assay; format: functional, HL-60; details: read-out: GI; method in brief: as §2
HCT-116 [4] = experiment: Cytotoxicity against human HCT116 cells at 10^-5 M after 72 hrs by MTS assay; format: functional; details: HCT-116, 72 h, read-out: GI; method in brief: as §2
MCF7 [5] = experiment: Cytotoxicity against human MCF7 cells at 10^-5 M after 72 hrs by MTS assay; format: functional; details: MCF7, 72 h, read-out: GI
HCT-15 [6] = experiment: Cytotoxicity against human HCT15 cells at 10^-6 M after 72 hrs by MTS assay; format: functional; details: HCT-15, 72 h, read-out: GI; method in brief: as §2
MIA PaCa-2 [7] = experiment: Cytotoxicity against human MIAPaCa2 cells at 10^-5 M after 72 hrs by MTS assay; format: functional; details: MIA PaCa-2, 72 h, read-out: GI
HCC 2998 = experiment: Cytotoxicity against human HCC2998 cells assessed as cellular growth at 10 uM after 48 hrs by SRB assay; format: functional
Method in brief: (§3)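 NCI60 single-dose screen of cells in RPMI 1640 with 5% FBS and 2 mM L-glutamine, preincubated 24 h at 37 °C, 5% CO₂. Cells were then exposed 48 h to compound added from DMSO stock. TCA-fixed, stained with 0.4% SRB in 1% acetic acid, dye solubilised in 10 mM Tris base and read at 515 nm. Growth is given as percent of untreated control.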

HCT-15 [8] = experiment: Cytotoxicity against human HCT15 cells at 10^-5 M after 72 hrs by MTS assay; format: functional; details: HCT-15, 72 h, read-out: GI; method in brief: as §2
PC-3 [9] = experiment: Cytotoxicity against human PC3 cells at 10^-5 M after 72 hrs by MTS assay; format: functional; details: PC-3, 72 h, read-out: GI; method in brief: as §1
SK-OV-3 [10] = experiment: Cytotoxicity against human SKOV3 cells at 10^-6 M after 72 hrs by MTS assay; format: functional; details: SK-OV-3, 72 h, read-out: GI; method in brief: as §1
PC-3 [11] = experiment: Cytotoxicity against human PC3 cells at 10^-6 M after 72 hrs by MTS assay; format: functional; details: PC-3, 72 h, read-out: GI; method in brief: as §1
A549 [12] = experiment: Cytotoxicity against human A549 cells at 10^-5 M after 72 hrs by MTS assay; format: functional; details: A549, 72 h, read-out: GI; method in brief: as §2
HCT-116 [13] = experiment: Cytotoxicity against human HCT116 cells at 10^-6 M after 72 hrs by MTS assay; format: functional; details: HCT-116, 72 h, read-out: GI; method in brief: as §2
A498 = experiment: Cytotoxicity against human A498 cells assessed as cellular growth at 10 uM after 48 hrs by SRB assay; format: functional; method in brief: as §3
SW-620 = experiment: Cytotoxicity against human SW620 cells assessed as cellular growth at 10 uM after 48 hrs by SRB assay; format: functional
HL-60 [14] = experiment: Cytotoxicity against human HL60 cells at 10^-6 M after 72 hrs by MTS assay; format: functional; details: HL-60, 72 h, read-out: GI; method in brief: as §2
HT-29 [15] = experiment: Cytotoxicity against human HT-29 cells at 10^-6 M after 72 hrs by MTS assay; format: functional; details: HT-29, 72 h, read-out: GI; method in brief: as §2
MCF7 [16] = experiment: Cytotoxicity against human MCF7 cells at 10^-6 M after 72 hrs by MTS assay; format: functional; details: MCF7, 72 h, read-out: GI
K562 [17] = experiment: Cytotoxicity against human K562 cells at 10^-5 M after 72 hrs by MTS assay; format: functional; details: K562, 72 h, read-out: GI; method in brief: as §2
SF-268 [18] = experiment: Cytotoxicity against human SF268 cells at 10^-6 M after 72 hrs by MTS assay; format: functional; details: SF-268, 72 h, read-out: GI; method in brief: as §1
SK-OV-3 [19] = experiment: Cytotoxicity against human SKOV3 cells at 10^-5 M after 72 hrs by MTS assay; format: functional; details: SK-OV-3, 72 h, read-out: GI; method in brief: as §1
K562 [20] = experiment: Cytotoxicity against human K562 cells at 10^-6 M after 72 hrs by MTS assay; format: functional; details: K562, 72 h, read-out: GI; method in brief: as §2
MIA PaCa-2 [21] = experiment: Cytotoxicity against human MIAPaCa2 cells at 10^-6 M after 72 hrs by MTS assay; format: functional; details: MIA PaCa-2, 72 h, read-out: GI
RXF 393 = experiment: Cytotoxicity against human RXF393 cells assessed as cellular growth at 10 uM after 48 hrs by SRB assay; format: functional
SF-268 [22] = experiment: Cytotoxicity against human SF268 cells at 10^-5 M after 72 hrs by MTS assay; format: functional; details: SF-268, 72 h, read-out: GI; method in brief: as §1
OVCAR-8 [23] = experiment: Cytotoxicity against human OVCAR8 cells at 10^-5 M after 72 hrs by MTS assay; format: functional; details: OVCAR-8, 72 h, read-out: GI; method in brief: as §1
HT-29 [24] = experiment: Cytotoxicity against human HT-29 cells at 10^-5 M after 72 hrs by MTS assay; format: functional; details: HT-29, 72 h, read-out: GI; method in brief: as §2
[25] = Cytotoxicity against human Hs 578T cells assessed as cellular growth at 10 uM after 48 hrs by SRB assay; format: functional
OVCAR-8 [26] = experiment: Cytotoxicity against human OVCAR8 cells at 10^-6 M after 72 hrs by MTS assay; format: functional; details: OVCAR-8, 72 h, read-out: GI; method in brief: as §1
A549 [27] = experiment: Cytotoxicity against human A549 cells at 10^-6 M after 72 hrs by MTS assay; format: functional; details: A549, 72 h, read-out: GI; method in brief: as §2
[28] = Cytotoxicity against human HL60R cells at 10^-6 M after 72 hrs by MTS assay; format: functional; details: read-out: GI; method in brief: as §2
[29] = Cytotoxicity against human MDA231 cells at 10^-6 M after 72 hrs by MTS assay; format: functional; details: MDA-MB-231, 72 h, read-out: GI; method in brief: as §1

Structure (SMILES): COc1ccc(/C(=C2/O[C@@H]([C@H]3COC(C)(C)O3)[C@H]3OC(C)(C)O[C@@H]23)c2cc(OC)c(OC)c(OC)c2)cc1O
- inhibition of growth at 10 µM [1]: 79%
- inhibition of growth at 10 µM (HL-60 [2]): 69%
- GI50 (M14; read-out: GI50): 2.4 µM
- CC50 (M14; read-out: LC50 (the source's name)): > 100 µM
- TGI (M14; read-out: TGI): 5.9 µM
- GI50 (M14; read-out: pGI50 (converted)): 2.4 µM
- CC50 (M14; read-out: pLC50 (the source's name) (converted)): > 100 µM
- TGI (M14; read-out: pTGI (converted)): 5.89 µM
- Activity (SK-MEL-28): 59.6%
- inhibition of growth at 10 µM [3]: 63%
- inhibition of growth at 10 µM (HCT-116 [4]): 39%
- inhibition of growth at 10 µM (MCF7 [5]): 20%
- inhibition of growth at 1 µM (HCT-15 [6]): 3%
- inhibition of growth at 10 µM (MIA PaCa-2 [7]): 30%
- Activity (HCC 2998): 102.13%
- inhibition of growth at 10 µM (HCT-15 [8]): 66%
- inhibition of growth at 10 µM (PC-3 [9]): 71%
- inhibition of growth at 1 µM (SK-OV-3 [10]): 0%
- inhibition of growth at 1 µM (PC-3 [11]): 0%
- inhibition of growth at 10 µM (A549 [12]): 35%
- inhibition of growth at 1 µM (HCT-116 [13]): 0%
- Activity (A498): 63.35%
- Activity (SW-620): 15.44%
- inhibition of growth at 1 µM (HL-60 [14]): 2%
- inhibition of growth at 1 µM (HT-29 [15]): 2%
- inhibition of growth at 1 µM (MCF7 [16]): 0%
- inhibition of growth at 10 µM (K562 [17]): 82%
- inhibition of growth at 1 µM (SF-268 [18]): 7%
- inhibition of growth at 10 µM (SK-OV-3 [19]): 48%
- inhibition of growth at 1 µM (K562 [20]): 2%
- inhibition of growth at 1 µM (MIA PaCa-2 [21]): 0%
- Activity (RXF 393): 81.92%
- inhibition of growth at 10 µM (SF-268 [22]): 68%
- inhibition of growth at 10 µM (OVCAR-8 [23]): 17%
- inhibition of growth at 10 µM (HT-29 [24]): 3%
- Activity [25]: 22.15%
- inhibition of growth at 1 µM (OVCAR-8 [26]): 0%
- inhibition of growth at 1 µM (A549 [27]): 1%
- inhibition of growth at 1 µM [28]: 8%
- inhibition of growth at 1 µM [29]: 0%
